# Hits are enriched below; roughly 2.1% of the tested compounds scored in any of these assays.
# TNF necrop inh: inhibitors of TNF-alpha induced necroptosis in Jurkat FADD-/- cells. AID 463075. 220,000 tested, 0.068% active. Jurkat FADD-/- TNF necroptosis rescue, ATP luminescence, 24 h; 0 = TNF only, 100 = no-TNF cells. activation (protection from cell death), % at 10 µM;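 active = activation, meaning protection from cell death, of at least 50% relative to plate controls; inactive = activation below 50%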;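 note: necroptosis triggered by 40 ng/mL TNF-alpha added together with compound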
# RanGTP-Impb inh: disruptors of Ran-importin-beta complex formation – biochemical, FRET, CFP-Ran, YFP-importin-beta, homogeneous, primary screen | inhibition, % (concentration not given with the values) | cell-free CFP-Ran/YFP-importin-beta FRET ratio | 300,000 tested, 1.1% active;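 active = more than half of the replicate wells show a fall in the fluorescence ratio signal beyond about 16%, limit read from the data, passing the limit was not always enough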
# Hck-Nef inh: inhibitors of human Hck kinase activated by Nef; P08631; Recombinant Hck-YEEI plus Nef, Z-Lyte FRET kinase assay; inhibition, % at 20 µM; 220,000 tested, 0.68% active;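 active = Hck-Nef kinase inhibition above about 50%, limit read from the data; inactive = inhibition below that limit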
# L929 necroptosis: blocks zVAD induced death of L929 cells; 220,000 tested, 0.38% active; viability rescue, % at 10 µM; L929 zVAD necroptosis rescue, ATP luminescence, 24 h; with zVAD 60 µM;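 active = activation, scaled between plate controls, above about 75%, limit read from the data; inactive = activation under that limit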
# Runt-CBFb FRET: inhibitors of human RUNX1 Runt domain binding to CBFb; Q01196+Q13951; Cerulean-Runt/Venus-CBFb FRET ratio 530/480, 1 h; inhibition, % at 20 µM; 220,000 tested, 0.46% active; AID 1496;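 active = inhibition over about 50% at 20 µM in the single-dose screen, limit read from the data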
# Target sequence (Q01196 whole entry, looked up, the tested form may be a part): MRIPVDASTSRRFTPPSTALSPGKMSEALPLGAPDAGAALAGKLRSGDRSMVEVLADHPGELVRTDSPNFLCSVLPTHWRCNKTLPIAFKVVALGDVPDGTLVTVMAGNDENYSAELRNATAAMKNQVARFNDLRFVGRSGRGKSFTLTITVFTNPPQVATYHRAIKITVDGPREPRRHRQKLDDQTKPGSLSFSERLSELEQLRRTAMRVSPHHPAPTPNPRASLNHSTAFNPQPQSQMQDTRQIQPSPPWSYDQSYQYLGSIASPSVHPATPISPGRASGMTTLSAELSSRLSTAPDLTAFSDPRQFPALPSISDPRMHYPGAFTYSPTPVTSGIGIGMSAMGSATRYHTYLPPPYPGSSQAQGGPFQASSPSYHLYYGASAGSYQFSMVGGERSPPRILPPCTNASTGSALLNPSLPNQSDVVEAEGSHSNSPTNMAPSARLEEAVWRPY
# Target sequence (Q13951 whole entry, looked up, the tested form may be a part): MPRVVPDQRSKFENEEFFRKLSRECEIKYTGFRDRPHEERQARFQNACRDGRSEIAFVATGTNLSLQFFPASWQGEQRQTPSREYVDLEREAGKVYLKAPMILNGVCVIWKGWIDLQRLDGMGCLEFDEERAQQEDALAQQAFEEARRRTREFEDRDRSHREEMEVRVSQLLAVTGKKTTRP
#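 Assay system: Cerulean-Runt domain / Medium: Tris 50 mM pH 7.5, KCl, K2SO4, 0.01% BSA / Timing: protein complex preformed 1 h, compound exposure 1 h, room temperature, dark / Measured by: FRET, excitation 422 nm, emission at 530 and 480 nm / Evaluation: loss of energy transfer signal / Control set: 5 µM unlabeled CBFb as full-inhibition high control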
# Runt-SMMHC FRET: blocks binding of human RUNX1 Runt domain to CBFb-SMMHC; Cerulean-Runt/Venus-CBFb-SMMHC FRET ratio 530/480, 1 h; Q01196+Q13951; 220,000 tested, 0.74% active; inhibition, % at 20 µM;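 active = mean inhibition across duplicate retests at 20 µM reaching about 50%, limit read from the data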;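 note: inhibitors lower the FRET ratio by blocking Runt binding to CBFb-SMMHC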
# Hits are given with their value; n = inactive; u = inconclusive; x = not tested or not shown.
SMILES,TNF necrop inh,RanGTP-Impb inh,Hck-Nef inh,L929 necroptosis,Runt-CBFb FRET,Runt-SMMHC FRET
CC(C)OC(=O)CC(=O)CSc1nc2c(cc1C#N)CCCCC2,n,26,n,n,n,71
CCn1ncc(C2=NOC(C(=O)NCC(C)C)C2)c1C (stereo unspecified),n,n,n,n,n,n
N#CC1=C(N)C(C#N)(C#N)[C@H](c2ccoc2)[C@H]2CN(Cc3ccccc3)CC=C12,n,107,n,n,n,57
CC(C)c1ccc(Nc2ccc(C(=O)O)cc2[N+](=O)[O-])cc1,x,n,x,x,x,x
c1cc2c3c(cccc3c1)C(N1CCCCCC1)=N2,n,23,n,n,n,n
Cc1ccccc1OCCn1cc(/C=C(\C#N)C(=O)NCc2ccco2)c2ccccc21,n,n,n,n,n,63
COc1cc2oc3ccc(C#Cc4ccccn4)cc3c(=O)c2cc1OC,x,n,x,x,x,x
COc1ccccc1CCNC(=O)CSc1nnc2ccc(-c3ccncc3)nn12,n,n,n,n,n,n
Cc1csc(NC(=O)c2ccc(COc3ccccc3)o2)n1,x,n,x,x,x,x
COc1ccc(/C(O)=C2/C(=O)C(=O)N(CCN(C)C)C2c2ccccn2)cc1OC (stereo unspecified),n,23,n,n,n,n
CC(C)c1ccc(O)c(NC(=O)c2cncc(Br)c2)c1,67,n,n,n,n,n
CCOC(=O)CSc1nc(N2CCOCC2)c2c(c1C#N)CC(C)(C)N(C)C2,n,19,n,n,60,84
Fc1cccc(NC(=S)NNc2c3ccccc3nc3ccccc23)c1,n,n,n,n,88.0,87.0
COC(=O)Cc1[nH]nc2c1C(c1c[nH]c3ccccc13)C(C#N)=C(N)O2 (stereo unspecified),n,45,n,n,n,n
CCCn1c(=O)c(C(=O)NNS(=O)(=O)c2ccc(Cl)cc2)c(O)c2ccccc21,n,n,n,n,n,n
COc1cc(/C=C(\C#N)C(=O)Nc2cccc3ncccc23)ccc1O,n,63,n,n,84,92
C/C(=N\Nc1ccc(Cl)cc1)c1c(O)cc(C)oc1=O,n,n,n,n,n,n
O=c1cc(N2CCCCC2)nc2n1CCCS2,n,159,n,n,n,n
CC(C)c1csc(CN2CCC(N3CCC(C(=O)NCC4CCCO4)CC3)CC2)n1 (stereo unspecified),n,n,n,n,n,n
Cc1ccc(C(=O)Nc2cccc(C(=O)N/N=C/c3ccc(F)cc3)c2)cc1,x,n,x,x,x,x
CCOc1ccc(N(CC(N)=O)S(=O)(=O)c2ccc(F)cc2)cc1,n,n,n,n,n,n
O=Cc1ccc(-c2ccc(F)cc2)o1,n,u,n,n,n,n
COc1ccccc1NS(=O)(=O)c1cc(NC(=O)c2cccs2)ccc1N1CCOCC1,n,n,n,n,n,n
O=c1c2ccccc2oc2ccc(C#CC3(O)CCCCC3)cc12,x,n,x,x,x,x
CCOc1ccc(C2C=C(c3ccc(F)cc3)Nc3ncnn32)cc1 (stereo unspecified),n,n,n,n,n,63
SMILES,TNF necrop inh,RanGTP-Impb inh,Hck-Nef inh,L929 necroptosis,Runt-CBFb FRET,Runt-SMMHC FRET
Cc1ccc2[nH]c3c(c2c1)CCC3=O,n,n,n,n,n,n
COc1ccc2nc(NC(=O)C3CCN(S(=O)(=O)c4cccc5nsnc45)CC3)sc2c1,n,x,n,77.2,n,n
COc1ccc(-c2cc3ccc(O)cc3oc2=O)cc1,x,127.6,x,x,x,x
CCc1ccccc1NC(=O)CCc1nc(-c2cccs2)no1,n,n,n,n,n,n
O=C(O)CCSCCCN1C(=O)c2cccc3cccc(c23)C1=O,n,n,n,n,n,n
CCOc1ccccc1C1CC(=O)NC(SCC(=O)Nc2nccs2)=C1C#N (stereo unspecified),82.1,n,n,93.0,n,n
CCC(C)c1ccc(O)c(NC(=O)c2cccnc2)c1 (stereo unspecified),n,n,n,n,n,n
Cc1ccccc1SCC(=O)NCCCn1ccnc1,x,n,x,x,x,x
N#Cc1c(=O)c2nc(NCCCO)ncc2n2c(=O)c3ccccc3[nH]c12,n,n,n,n,n,n
NNc1nc2c(-c3ccc(F)cc3)nnn2c2ccccc12,n,21.2,n,n,n,n
C/C(=N\Nc1nc(-c2cc(C)ccc2C)cs1)c1cc2c(ccc3ccccc32)oc1=O,n,64,n,n,64,x
CCOc1ccc(CNC(=O)CN2C(=O)C(c3ccccc3)Oc3cccnc32)cc1 (stereo unspecified),x,n,x,x,x,x
CC(=O)Nc1ccc2c(c1)ncn2-c1ccccc1,n,n,n,n,n,n
COc1ccc(OC)c(N2C(=O)CC(Cc3cc(C)cc(C)c3)C2=O)c1 (stereo unspecified),n,31.2,n,n,n,n
CCOC(=O)NCc1ccc2c(c1)cc(C)n2C,n,85,n,n,n,n
COc1ccc(NC(=O)CN2C(=O)NC(c3ccccc3)(c3ccccc3)C2=O)cc1OC,x,30.8,x,x,x,x
Cc1ccc(O)c(Nc2c3ccccc3nc3ccccc23)c1,x,24,x,x,x,x
Cc1c(C(=O)O)cccc1-n1c(C)cc(C=O)c1C,n,n,n,n,n,92.5
CCCCn1c(N)c(N(CCOC)C(=O)c2oc3ccc(OCC)cc3c2C)c(=O)[nH]c1=O,x,n,x,x,x,x
Cc1nc(C)c(-c2csc(Nc3cccc(O)c3)n2)s1,n,n,51,n,n,n
COC(=O)C(NC(=O)CNS(=O)(=O)c1ccc(Br)cc1)c1ccccc1 (stereo unspecified),n,n,n,n,n,n
CN(C)CCCNc1c2ccccc2nc2ccccc12,x,107.6,x,x,x,x
Oc1[nH]c2ccccc2c1/C=N/N1CCCCC1,n,n,n,n,n,n
CCCn1c(=N)c(C#N)cc2c(=O)n3cccc(C)c3nc21,n,148,n,n,x,x
Cc1cc(C(=O)N/N=C/c2ccc(-c3ccc([N+](=O)[O-])cc3Cl)o2)n[nH]1,x,n,x,x,x,x
SMILES,TNF necrop inh,RanGTP-Impb inh,Hck-Nef inh,L929 necroptosis,Runt-CBFb FRET,Runt-SMMHC FRET
CCOC(=O)CC(=O)CSc1nc2c(c(C)c1C#N)CCC2,n,24,n,n,n,n
COc1cc2c(ccc3cc(OC)c(OC)c(O)c32)cc1O,n,u,67.4,n,n,n
O=c1[nH]c2ccccc2nc1-c1cccs1,n,n,n,n,91.4,168.8
NNc1nc(-c2ccccc2Cl)c2cc(Br)ccc2n1,x,n,x,x,x,x
CC(C)CC(C)c1cc(N)nc2nc3ccccc3n12 (stereo unspecified),n,n,n,n,n,n
CC(C)(C)c1ccc(C2=CC(c3ccccc3F)n3ncnc3N2)cc1 (stereo unspecified),x,25,x,x,x,x

# Screens: PubChem BioAssay, several laboratories
